This passage reports Activity results from ChEMBL document CHEMBL1770139, “Synthesis of 'clickable' acylhomoserine lactone quorum sensing probes: unanticipated effects on mammalian cell activation” (Bioorg Med Chem Lett, 2011).

Active and inactive are the calls of the source. The calls are words filed in the database; no cut-off is given here.

Test [1] relates to BMDM. Description: Induction of PARP cleavage in mouse BMDM cells at 50 uM after 90 mins by Western blot analysis. It is filed as cell-based. In a few lines:
(§1)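 Primary bone marrow-derived macrophages exposed to alkynyl AHL analogue at 50 μM for 90 minutes. Cell extracts were probed by Western blot for p38 phosphorylation, eIF2α phosphorylation and PARP cleavage.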
Background: Immunoblotting shows a protein as a band on a membrane.

The target in test [2] is Eukaryotic translation initiation factor 2 subunit 1 (Mus musculus) (UniProt Q6ZWX6). Description: Induction of phosphorylation of eIF2alpha in mouse BMDM cells at 50 uM after 90 mins by Western blot analysis. Format: cell-based. In a few lines: as §1
Chain of Eukaryotic translation initiation factor 2 subunit 1 (Mus musculus) (Q6ZWX6 whole entry): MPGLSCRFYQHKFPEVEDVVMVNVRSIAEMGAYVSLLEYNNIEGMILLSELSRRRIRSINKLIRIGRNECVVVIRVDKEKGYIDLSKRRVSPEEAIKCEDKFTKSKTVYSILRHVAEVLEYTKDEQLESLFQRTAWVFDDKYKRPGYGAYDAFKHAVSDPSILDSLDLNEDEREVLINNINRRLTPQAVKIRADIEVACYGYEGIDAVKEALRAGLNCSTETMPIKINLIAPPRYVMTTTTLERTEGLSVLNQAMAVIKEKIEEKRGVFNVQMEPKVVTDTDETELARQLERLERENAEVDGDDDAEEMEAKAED
The target of test [3] is MAP kinase p38 (Mus musculus) (UniProt P47811+O08911+Q9WUI1+Q9Z1B7). Description: Induction of phosphorylation of p38 in mouse BMDM cells at 50 uM after 90 mins by Western blot analysis. It is filed as cell-based. In a few lines:
as §1

For test [4], the system named is Pseudomonas aeruginosa. Put plainly: Induction of quorum sensing activity in lasI/rhlI-deleted Pseudomonas aeruginosa PAO-JP2 expressing plasmid pKD201 containing a LasI reporter coupled to the luxCDABE assessed as relative luminescence units normalized with respect to cell viability at 1 uM after 4 hrs by autoinducer activity assay. In a few lines:
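Autoinducer assay in P. aeruginosa luminescence reporter strain PAO-JP2, a PAO1 lasI/rhlI double mutant carrying luxABCDE.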

For `[N-]=[N+]=NCCCCCCCCCC(=O)CC(=O)N[C@@H]1CCOC1=O`, the outcome in test [1], in test [2], in test [3] and in test [4] was inactive.
On to `CCCCCCCCCC(=O)CC(=O)N[C@H]1CCOC1=O`, for which the outcome in test [1], in test [2], in test [3] and in test [4] was Active.
In the case of `C#CCCCCCCCCC(=O)CC(=O)N[C@H]1CCOC1=O`, the outcome in test [1], in test [2], in test [3] and in test [4] was Active.
For `[N-]=[N+]=NCCCCCCCCCC(=O)CC(=O)N[C@H]1CCOC1=O`, the result in test [1], in test [2] and in test [3] was Active. Further, in test [4], the outcome was inactive.
As for `C#CCCCCC(=O)CC(=O)N[C@H]1CCOC1=O`, the outcome in test [1], in test [2], in test [3] and in test [4] was inactive.
